ChEMBL document CHEMBL5247635 (Eur J Med Chem, 2022)
Active and inactive are the calls of the source. The calls are words filed in the database; no cut-off is given here.

What was measured:
[1] = system: Leishmania infantum; test: Antileishmanial activity against GFP-expressing Leishmania infantum intracellular amastigotes infected in human THP-1 derived macrophage cells assessed as reduction in parasite viability measured for 72 hrs by resazurin/alamar blue fluorometric assay; type: functional, organism-based
In short: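 Human THP-1-derived macrophages infected with GFP-expressing L. infantum amastigotes; compounds at 2.3–75 µM, infected cells monitored for 72 h. EC50 ± SE from three independent experiments.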

[2] = Cytotoxicity against human HepG2 cells assessed as reduction in cell proliferation measured after 72 hrs by crystal violet staining based analysis; type: toxicity
[3] = Thermodynamic aqueous solubility of compound at 25 degreeC measured after 24 hrs by HPLC analysis; type: physicochemical; conditions: buffer, read-out: Therm_solubility
In short: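 Excess compound was suspended in water (pH 5.5), sonicated 10 min, equilibrated overnight at room temperature, and centrifuged. Supernatant was diluted and quantified by HPLC (UV 254 nm) against a five-point standard curve (10–500 µM).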

[4] = Selectivity index, ratio of CC50 for human HepG2 cells to EC50 for GFP-expressing Leishmania infantum intracellular amastigotes infected in human THP-1 derived macrophage cells; type: toxicity, cell-based; conditions: read-out: Ratio CC50/EC50
[5] = Selectivity index, ratio of CC50 for human HepG2 cells to EC50 for Leishmania infantum MCAN/ES/89/IPZ229/1/89 axenic amastigotes; type: toxicity; conditions: read-out: Ratio CC50/EC50
[6] = target: T1, Trypanothione reductase (Leishmania infantum, UniProt A4HSF7); test: Disruption of HIS-FLAG-tagged recombinant Leishmania infantum TryR dimerization expressed in Escherichia coli Rossetta BL21 (DE3) cells incubated for 16 hrs by ELISA analysis
In short: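 400 nM HIS-FLAG-tagged LiTryR (co-purified with HIS-tagged LiTryR as heterodimer) incubated with compound (3.1–75 μM) in 50 mM Tris pH 8.0, 300 mM NaCl, 16 h, 37 °C with vigorous shaking; centrifuged, supernatant captured on α-FLAG plates, detected with HRP-α-HIS antibody and o-phenylenediamine, A490. Signal normalized to DMSO; IC50 by nonlinear regression; triplicate, three independent experiments.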

[7] = Cytotoxicity against human HepG2 cells assessed as reduction in cell proliferation treated for 24 hrs by crystal violet staining based analysis; type: toxicity
[8] = system: Leishmania infantum; test: Antileishmanial activity against Leishmania infantum MCAN/ES/89/IPZ229/1/89 axenic amastigotes assessed as reduction in parasite viability treated for 24 hrs by PI staining based flow cytometry; type: functional, organism-based; conditions: MCAN/ES/89/IPZ229/1/89, 24 h
In short: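 Axenic amastigotes were seeded from log-phase cultures at 10^5 parasites/mL in M199-based medium at pH 5.4. They were derived from promastigotes by 3 days at 37 °C. Compounds at 2.3–75 µM for 24 h at 37 °C. Viability read by propidium iodide flow cytometry. EC50 ± SE from three independent experiments, each in triplicate.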

[9] = target: Trypanothione reductase (Trypanosoma cruzi, UniProt P28593); test: Inhibition of HIS-tagged recombinant Trypanosoma cruzi TryR oxidoreductase activity expressed in Escherichia coli in the presence of NADPH by spectrophotometry based DTNB-coupled assay
In short: (§1)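 HIS-tagged TryR from each species was expressed in E. coli. Activity was read by DTNB-coupled assay at 26 °C in 40 mM HEPES pH 7.5, 1 mM EDTA, 30 µM NADP+, 25 µM DTNB, 150 µM NADPH, 1.75% DMSO. Conditions were 50 µM TS2 and 0.5 nM enzyme; reaction started with NADPH + TS2. TNB absorbance at 412 nm. Three independent experiments.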

[10] = target: Trypanothione reductase (Trypanosoma congolense, UniProt P13110); test: Inhibition of HIS-tagged recombinant Trypanosoma congolense TryR oxidoreductase activity expressed in Escherichia coli in the presence of NADPH by spectrophotometry based DTNB-coupled assay; in short: as §1
[11] = target: Trypanothione reductase (Trypanosoma brucei brucei, UniProt P39051); test: Inhibition of HIS-tagged recombinant Trypanosoma brucei TryR oxidoreductase activity expressed in Escherichia coli in the presence of NADPH by spectrophotometry based DTNB-coupled assay; in short: as §1
[12] = system: Leishmania infantum; test: Antileishmanial activity against Leishmania infantum promastigotes assessed as reduction in non-protein thiol content at 75 uM incubated for 1 hrs by CMF diacetate probe based flow cytometry relative to control; type: functional; design: scale not given: the % may be the effect or the level left
In short: (§2)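 Promastigotes grown in RPMI-1640 with 10% FCS and 25 mM HEPES pH 7.2 at 26 °C. Treatments were 75 µM for 1 h, 5 mM BSO for 72 h, or both combined; vehicle served as control. Some parasites were also H2O2-treated. Non-protein thiols read by flow cytometry as CMF diacetate green fluorescence in PI-excluding live parasites. Means of nine independent experiments with 99.0% confidence intervals.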

[13] = target: Trypanothione reductase (Leishmania infantum) (UniProt A4HSF7); test: Mixed non-competitive inhibition of Leishmania infantum TryR using TS2 as substrate assessed as increase in apparent inhibition constant of initial EI complex by plot analysis
In short: (§3)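 Final assay: 40 mM HEPES pH 7.5, 1 mM EDTA, 300 µM NADPH, 60 µM NADP+, 150 µM DTNB, 3.1–100 µM TS2, 1.04% DMSO, 0.5 nM LiTryR, with serially diluted inhibitor. Enzyme was added last by automated dispenser to avoid preincubation. Progress curves were read at 412 nm at 26 °C; initial and steady-state velocities were fitted to kinetic models. Three independent experiments.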

[14] = system: Leishmania infantum; test: Antileishmanial activity against H2O2-induced Leishmania infantum promastigotes assessed as reduction in non-protein thiol content at 75 uM treated for 1 hr in presence of BSO by CMF diacetate probe based flow cytometry relative to control; type: functional; design: scale not given: the % may be the effect or the level left; in short: as §2
[15] = system: Leishmania infantum; test: Antileishmanial activity against Leishmania infantum promastigotes assessed as reduction in total thiol content at 75 uM treated for 1 hr by CMF diacetate probe based flow cytometry relative to control; type: functional; design: scale not given: the % may be the effect or the level left; in short: as §2
[16] = target: T1, Trypanothione reductase; test: Mixed non-competitive inhibition of Leishmania infantum TryR using TS2 as substrate assessed as inhibition constant of two-step induced-fit mechanism by plot analysis; in short: as §3
[17] = target: T1, Trypanothione reductase; test: Mixed non-competitive inhibition of Leishmania infantum TryR using TS2 as substrate assessed as inhibition constant of first equilibrium by plot analysis; in short: as §3
[18] = target: T1, Trypanothione reductase; test: Inhibition of HIS-tagged recombinant Leishmania infantum TryR oxidoreductase activity expressed in Escherichia coli in the presence of NADPH by spectrophotometry based DTNB-coupled assay
In short: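 HIS-tagged LiTryR was used in a DTNB-coupled assay at 26 °C. Buffer: 40 mM HEPES pH 7.5, 1 mM EDTA, 30 µM NADP+, 25 µM DTNB, 150 µM NADPH, 1.75% DMSO. Standard runs used 1 µM TS2 and 7 nM enzyme; cross-species runs used 50 µM TS2 and 0.5 nM enzyme. Started with NADPH + TS2; TNB read at 412 nm. Compounds were screened at 75 µM first. Three independent experiments.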

[19] = target: Trypanothione reductase (Leishmania infantum) (UniProt A4HSF7); test: Mixed non-competitive inhibition of Leishmania infantum TryR using TS2 as substrate assessed as increase in apparent inhibition constant of high affinity EI complex by plot analysis; in short: as §3
[20] = target: Trypanothione reductase (Leishmania infantum) (UniProt A4HSF7); test: Time-dependent inhibition of Leishmania infantum TryR using TS2 as substrate assessed as decrease in final steady-state velocity at fixed TS2 concentration; in short: as §3
[21] = target: Trypanothione reductase (Leishmania infantum) (UniProt A4HSF7); test: Time-dependent inhibition of Leishmania infantum TryR using TS2 as substrate assessed as decrease in initial velocity rate at fixed TS2 concentration; in short: as §3
[22] = system: Leishmania infantum; test: Antileishmanial activity against Leishmania infantum promastigotes assessed as reduction in parasite growth at 5 mM treated for 72 hrs; type: functional, organism-based
[23] = system: Leishmania infantum; test: Antileishmanial activity against H2O2-induced Leishmania infantum promastigotes assessed as reduction in non-protein thiol content at 5 mM treated for 72 hrs by CMF diacetate probe based flow cytometry relative to control; type: functional; design: scale not given: the % may be the effect or the level left; in short: as §2
[24] = target: T1, Trypanothione reductase; test: Competitive inhibition of HIS-FLAG-tagged recombinant Leishmania infantum TryR expressed in Escherichia coli assessed as dissociation constant by SPR assay
[25] = target: T1, Trypanothione reductase; test: Competitive inhibition of HIS-FLAG-tagged recombinant Leishmania infantum TryR expressed in Escherichia coli using TS2 substrate assessed as inhibition constant in the presence of NADPH by spectrophotometry based DTNB-coupled assay

Trypanothione reductase (Trypanosoma congolense, UniProt P13110), sequence (P13110 whole entry): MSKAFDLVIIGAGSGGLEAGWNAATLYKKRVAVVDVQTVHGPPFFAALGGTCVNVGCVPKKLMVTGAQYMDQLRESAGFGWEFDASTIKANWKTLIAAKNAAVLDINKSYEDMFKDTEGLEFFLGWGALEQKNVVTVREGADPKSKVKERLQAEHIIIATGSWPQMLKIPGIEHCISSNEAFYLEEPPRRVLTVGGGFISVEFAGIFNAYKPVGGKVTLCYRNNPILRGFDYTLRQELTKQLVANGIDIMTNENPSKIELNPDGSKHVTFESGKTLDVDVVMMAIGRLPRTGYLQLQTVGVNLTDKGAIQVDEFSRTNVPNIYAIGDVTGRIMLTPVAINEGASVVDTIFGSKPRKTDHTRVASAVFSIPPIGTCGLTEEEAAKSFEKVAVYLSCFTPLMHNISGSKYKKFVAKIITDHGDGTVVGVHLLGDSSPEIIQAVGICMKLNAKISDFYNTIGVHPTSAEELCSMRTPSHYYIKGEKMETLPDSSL
Trypanothione reductase (Trypanosoma brucei brucei, UniProt P39051), sequence (P39051 whole entry): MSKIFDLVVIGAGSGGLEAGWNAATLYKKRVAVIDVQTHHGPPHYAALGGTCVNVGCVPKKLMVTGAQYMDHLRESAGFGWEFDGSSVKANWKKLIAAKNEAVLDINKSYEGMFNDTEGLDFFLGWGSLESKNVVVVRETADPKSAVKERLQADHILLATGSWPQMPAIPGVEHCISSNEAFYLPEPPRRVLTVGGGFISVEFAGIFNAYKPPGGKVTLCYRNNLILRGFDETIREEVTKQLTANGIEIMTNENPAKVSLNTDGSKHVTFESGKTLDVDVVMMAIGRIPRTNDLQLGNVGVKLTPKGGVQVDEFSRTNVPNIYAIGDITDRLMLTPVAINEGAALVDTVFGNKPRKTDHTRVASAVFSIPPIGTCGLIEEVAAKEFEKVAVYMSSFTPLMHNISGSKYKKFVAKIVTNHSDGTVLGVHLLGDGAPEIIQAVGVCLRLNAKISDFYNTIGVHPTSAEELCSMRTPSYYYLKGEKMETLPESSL
Trypanothione reductase (Trypanosoma cruzi, UniProt P28593), sequence (P28593 whole entry): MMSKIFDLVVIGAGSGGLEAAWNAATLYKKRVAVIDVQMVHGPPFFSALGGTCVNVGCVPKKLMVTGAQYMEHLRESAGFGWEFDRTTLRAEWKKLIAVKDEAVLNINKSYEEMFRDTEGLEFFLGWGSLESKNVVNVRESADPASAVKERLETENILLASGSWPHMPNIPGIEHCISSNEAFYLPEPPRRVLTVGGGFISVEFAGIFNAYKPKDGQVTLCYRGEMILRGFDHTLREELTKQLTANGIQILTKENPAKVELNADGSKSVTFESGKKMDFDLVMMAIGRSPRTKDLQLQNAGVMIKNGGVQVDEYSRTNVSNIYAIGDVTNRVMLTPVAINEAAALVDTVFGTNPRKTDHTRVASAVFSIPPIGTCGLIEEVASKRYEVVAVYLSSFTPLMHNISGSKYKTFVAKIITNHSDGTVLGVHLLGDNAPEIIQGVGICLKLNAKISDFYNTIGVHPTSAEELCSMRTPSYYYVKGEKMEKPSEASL
T1 sequence (A4HSF7 whole entry): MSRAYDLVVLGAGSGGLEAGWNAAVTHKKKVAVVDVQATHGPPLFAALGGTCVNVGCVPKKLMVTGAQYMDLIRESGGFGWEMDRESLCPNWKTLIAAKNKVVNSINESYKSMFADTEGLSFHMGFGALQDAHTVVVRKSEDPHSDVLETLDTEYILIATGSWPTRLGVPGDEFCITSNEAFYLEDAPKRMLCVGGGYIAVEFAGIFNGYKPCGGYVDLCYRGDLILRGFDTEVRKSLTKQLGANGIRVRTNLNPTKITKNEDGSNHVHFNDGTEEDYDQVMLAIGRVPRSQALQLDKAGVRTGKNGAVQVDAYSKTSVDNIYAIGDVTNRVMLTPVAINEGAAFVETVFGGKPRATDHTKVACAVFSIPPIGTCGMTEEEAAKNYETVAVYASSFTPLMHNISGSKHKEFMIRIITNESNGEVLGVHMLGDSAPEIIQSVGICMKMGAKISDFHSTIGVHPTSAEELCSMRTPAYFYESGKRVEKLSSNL
Trypanothione reductase (Leishmania infantum), sequence (A4HSF7 as listed by the source): as the sequence (A4HSF7 whole entry) above

SMILES | EC50 [1] [µM] | CC50 at 72 h [2] [µM] | solubility thermodynamic at 24 h [3] [µg/mL] | selectivity ratio [4] | selectivity ratio [5] | IC50 [6] [µM] | CC50 at 24 h [7] [µM] | EC50 [8] [µM] | IC50 [9] [µM] | IC50 [10] [µM] | IC50 [11] [µM] | other results
NCCCCc1cn(-c2ccc(-c3nc(CCc4ccc(-c5ccccc5)cc4)cs3)c(OCCN3CCNC3=O)c2)nn1.O=C(O)C(F)(F)F | 52.1 | 40.5 | 200 | < 1 | – | – | – | – | – | – | – | –
C[n+]1nn(-c2ccc(-c3nc(CCc4ccc5ccccc5c4)cs3)c(OCCN3CCNC3=O)c2)cc1CCCCN.O=C(O)C(F)(F)F.O=S(=O)([O-])C(F)(F)F | 27 | > 75 | 23500 | > 2.8 | > 5.8 | > 75 | > 75 | 12.9 | 9.2 | 4.2 | 5.1 | –
C[n+]1nn(-c2ccc(-c3nc(CCc4ccc(-c5ccccc5)cc4)cs3)c(OCCN3CCNC3=O)c2)cc1CCCCN.O=C(O)C(F)(F)F.O=S(=O)([O-])C(F)(F)F | 8.7 | > 75 | 12400 | > 8.6 | > 6.5 | 10.3 | > 75 | 11.6 | 9.2 | 3.6 | 4.9 | Activity [12]: 20%; inhibition [13]: Active; Activity [14]: 50%; Activity [15]: 15%; Ki [16]: 0.2 µM; Ki [17]: 1.2 µM; IC50 [18]: 5.2 µM; inhibition [19]: Active; inhibition [20]: Active; inhibition [21]: Active
CCCCS(=N)(=O)CCC(N)C(=O)O (racemic) [BUTHIONINE SULFOXIMINE] | – | – | – | – | – | – | – | – | – | – | – | Activity [22]: inactive; Activity [23]: 50%
C[n+]1nn(-c2ccc(-c3nc(CCc4ccc(-c5ccccc5)cc4)cs3)c(OCCN3CCNC3=O)c2)cc1CCCN.O=C(O)C(F)(F)F.O=S(=O)([O-])C(F)(F)F | 7.3 | > 75 | 21600 | > 10.3 | > 15.6 | 45.4 | > 75 | 4.8 | – | – | – | –
C[n+]1nn(-c2ccc(-c3nc(CCc4ccccc4)cs3)c(OCCN3CCNC3=O)c2)cc1CCCCN.O=C(O)C(F)(F)F.O=S(=O)([O-])C(F)(F)F | – | – | > 15900 | – | > 1.1 | – | > 75 | 66.6 | 48.5 | 18.7 | 26.9 | Kd [24]: 1 µM; Ki [25]: 7.3 µM; IC50 [18]: 9.4 µM
NCCCCc1cn(-c2ccc(-c3nc(CCc4cccc5ccccc45)cs3)c(OCCN3CCNC3=O)c2)nn1.O=C(O)C(F)(F)F | > 75 | > 29 | 2100 | < 1 | – | – | – | – | – | – | – | –
NCCCCc1cn(-c2ccc(-c3nc(CCc4ccccc4)cs3)c(OCCN3CCNC3=O)c2)nn1.O=C(O)C(F)(F)F | 29.4 | 27.8 | 6400 | < 1 | – | – | – | – | – | – | – | –
NCCCc1cn(-c2ccc(-c3nc(CCc4ccc(-c5ccccc5)cc4)cs3)c(OCCN3CCNC3=O)c2)nn1.O=C(O)C(F)(F)F | > 75 | 37.3 | 2800 | < 1 | – | – | – | – | – | – | – | –
